ChEMBL document CHEMBL2331234, “Novel analgesic/anti-inflammatory agents: 1,5-diarylpyrrole nitrooxyalkyl ethers and related compounds as cyclooxygenase-2 inhibiting nitric oxide donors” (J Med Chem, 2013)

Tests used:
J774 = test: Selectivity index, ratio of IC50 for COX1 in mouse J774 cells […]; type: cell-based
[1] = target: T1, Prostaglandin G/H synthase 2 (Homo sapiens) (UniProt P35354); test: (§1) Inhibition of COX2 in human whole blood assessed as reduction in LPS-induced PGE2 generation pre-treated prior to LPS-challenge
T1 sequence (whole entry): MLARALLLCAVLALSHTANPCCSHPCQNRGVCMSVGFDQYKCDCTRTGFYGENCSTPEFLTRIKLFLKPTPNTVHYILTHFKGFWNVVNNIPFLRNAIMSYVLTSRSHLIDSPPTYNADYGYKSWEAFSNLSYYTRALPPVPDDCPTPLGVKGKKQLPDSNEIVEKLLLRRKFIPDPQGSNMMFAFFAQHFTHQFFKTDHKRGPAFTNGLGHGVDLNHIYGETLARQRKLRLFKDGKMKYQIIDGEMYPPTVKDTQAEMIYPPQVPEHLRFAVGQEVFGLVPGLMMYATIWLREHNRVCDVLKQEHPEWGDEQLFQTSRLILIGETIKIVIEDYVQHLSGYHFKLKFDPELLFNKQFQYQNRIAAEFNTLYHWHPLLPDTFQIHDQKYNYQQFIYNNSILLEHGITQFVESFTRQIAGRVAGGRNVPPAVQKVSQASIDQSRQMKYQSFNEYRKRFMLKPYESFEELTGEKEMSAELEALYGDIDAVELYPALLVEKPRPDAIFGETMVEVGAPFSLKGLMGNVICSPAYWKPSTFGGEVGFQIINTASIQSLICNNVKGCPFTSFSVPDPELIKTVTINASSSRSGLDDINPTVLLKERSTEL
Method in brief: (§2)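 Heparinized whole blood came from three healthy volunteers pretreated with aspirin 300 mg 48 h before sampling to suppress platelet COX-1. Compounds in DMSO were added at 0.1-300 µM final. Blood was incubated with LPS 10 µg/mL for 24 h at 37 °C. Plasma PGE2 was measured by RIA.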

[2] = target: T2, Prostaglandin G/H synthase 2 (Homo sapiens, UniProt P35354); test: as §1; method in brief: as §2
T2 sequence (P35354 whole entry): T1 sequence (whole entry)

Rattus norvegicus [3] = test: Antiinflammatory activity in Sprague-Dawley/Wistar rat assessed as decrease in carrageenan-induced paw edema at 10 mg/kg, po administered 3 hrs 30 mins after carrageenan-challenge measured after 60 mins (reference value: 2.48 +/- 0.06 mL); type: functional
Rattus norvegicus [4] = test: Antiinflammatory activity in Sprague-Dawley/Wistar rat assessed as decrease in carrageenan-induced paw edema at 20 mg/kg, po administered 3 hrs 30 mins after carrageenan-challenge measured after 60 mins (reference value: 2.48 +/- 0.06 mL); type: functional

In the case of Cc1c(CCOCCO[N+](=O)[O-])cc(-c2ccc(S(C)(=O)=O)cc2)n1-c1ccc(F)cc1, the Ratio IC50 (J774) is reported as greater than 714, the IC80 [1] is reported as 2260 nM and the inhibition [1] is reported as “Dose-dependent effect”. The IC50 [2] was 640 nM, the Activity (Rattus norvegicus [3]) was 1.87 mL and the Activity (Rattus norvegicus [4]) was 1.92 mL.
